# Assay results as given in ChEMBL document CHEMBL5247671, “Design and Synthesis of Pyrazole-Based Macrocyclic Kinase Inhibitors Targeting BMPR2” (ACS Med Chem Lett, 2023).
# Tests used:
# [1] = biological target: Glycogen synthase kinase-3 beta (Homo sapiens, UniProt P49841); experiment: Inhibition of N-terminal NanoLuc-fused full length intact GSK3B (unknown origin) transfected in HEK293T cells incubated for 2 hrs in presence of tracer K8 by NanoBRET assay; type: cell-based
# In short: (§1)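 Cellular target engagement by NanoBRET in intact cells expressing NanoLuc-fused GSK3A or GSK3B, with EC50 values derived from tracer displacement.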
# [2] = biological target: T1, Bone morphogenetic protein receptor type-2 (Homo sapiens) (UniProt Q13873); experiment: Binding affinity to BMPR2 (unknown origin) assessed as change in entropy by ITC assay
# T1 sequence (whole entry): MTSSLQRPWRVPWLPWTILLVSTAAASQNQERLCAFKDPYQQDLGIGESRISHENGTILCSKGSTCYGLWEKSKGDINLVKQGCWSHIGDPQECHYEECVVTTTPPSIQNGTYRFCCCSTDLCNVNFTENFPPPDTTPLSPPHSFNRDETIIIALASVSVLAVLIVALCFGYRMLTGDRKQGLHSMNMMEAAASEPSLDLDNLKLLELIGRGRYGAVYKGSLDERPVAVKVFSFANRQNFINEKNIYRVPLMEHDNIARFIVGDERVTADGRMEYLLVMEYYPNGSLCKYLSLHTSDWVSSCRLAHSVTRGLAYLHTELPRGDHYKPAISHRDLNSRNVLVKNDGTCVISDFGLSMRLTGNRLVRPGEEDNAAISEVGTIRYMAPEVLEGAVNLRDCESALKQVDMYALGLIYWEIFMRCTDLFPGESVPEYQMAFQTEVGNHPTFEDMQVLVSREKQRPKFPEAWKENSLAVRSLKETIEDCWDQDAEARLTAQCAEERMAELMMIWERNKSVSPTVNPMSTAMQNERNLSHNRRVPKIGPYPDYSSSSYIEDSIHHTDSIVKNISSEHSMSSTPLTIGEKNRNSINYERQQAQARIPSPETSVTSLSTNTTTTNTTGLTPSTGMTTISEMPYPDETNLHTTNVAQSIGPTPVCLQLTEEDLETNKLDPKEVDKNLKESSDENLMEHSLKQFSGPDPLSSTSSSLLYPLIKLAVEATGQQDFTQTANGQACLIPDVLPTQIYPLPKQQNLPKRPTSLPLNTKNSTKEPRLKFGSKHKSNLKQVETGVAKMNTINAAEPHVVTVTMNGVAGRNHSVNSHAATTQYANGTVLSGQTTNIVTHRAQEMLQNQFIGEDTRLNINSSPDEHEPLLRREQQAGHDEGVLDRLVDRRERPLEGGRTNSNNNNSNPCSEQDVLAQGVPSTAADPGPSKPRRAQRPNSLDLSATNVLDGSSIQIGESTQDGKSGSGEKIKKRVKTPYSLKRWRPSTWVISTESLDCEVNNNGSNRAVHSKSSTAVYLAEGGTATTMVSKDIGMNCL
# In short: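 Binding measured by isothermal titration calorimetry against the recombinant BMPR2 kinase domain. Thermodynamic binding parameters, including the dissociation constant, were derived from the titration data.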
# [3] = biological target: Serine/threonine-protein kinase 24 (Homo sapiens) (UniProt Q9Y6E0); experiment: Binding affinity to recombinant MST3 (unknown origin) assessed as change in melting temperature at 10 uM by DSF assay
# In short: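 Differential scanning fluorimetry on an in-house panel of 90 recombinant kinases. Stabilization is read as the shift in melting temperature (ΔTm) relative to ligand-free protein. Staurosporine served as the positive control, and binding was also compared against its ΔTm.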
# [4] = biological target: Glycogen synthase kinase-3 alpha (Homo sapiens, UniProt P49840); experiment: Inhibition of N-terminal NanoLuc-fused full length GSK3A (unknown origin) transfected in HEK293T cells incubated for 2 hrs in presence of tracer K8 by NanoBRET assay; type: cell-based; in short: as §1
# [5] = system: T2, Receptor-type tyrosine-protein kinase FLT3 (Homo sapiens), P36888 [D835V]; experiment: Inhibition of FLT3 D835V mutant (unknown origin) at 1 uM by Kinomescan assay relative to staurosporine
# T2 sequence (whole entry): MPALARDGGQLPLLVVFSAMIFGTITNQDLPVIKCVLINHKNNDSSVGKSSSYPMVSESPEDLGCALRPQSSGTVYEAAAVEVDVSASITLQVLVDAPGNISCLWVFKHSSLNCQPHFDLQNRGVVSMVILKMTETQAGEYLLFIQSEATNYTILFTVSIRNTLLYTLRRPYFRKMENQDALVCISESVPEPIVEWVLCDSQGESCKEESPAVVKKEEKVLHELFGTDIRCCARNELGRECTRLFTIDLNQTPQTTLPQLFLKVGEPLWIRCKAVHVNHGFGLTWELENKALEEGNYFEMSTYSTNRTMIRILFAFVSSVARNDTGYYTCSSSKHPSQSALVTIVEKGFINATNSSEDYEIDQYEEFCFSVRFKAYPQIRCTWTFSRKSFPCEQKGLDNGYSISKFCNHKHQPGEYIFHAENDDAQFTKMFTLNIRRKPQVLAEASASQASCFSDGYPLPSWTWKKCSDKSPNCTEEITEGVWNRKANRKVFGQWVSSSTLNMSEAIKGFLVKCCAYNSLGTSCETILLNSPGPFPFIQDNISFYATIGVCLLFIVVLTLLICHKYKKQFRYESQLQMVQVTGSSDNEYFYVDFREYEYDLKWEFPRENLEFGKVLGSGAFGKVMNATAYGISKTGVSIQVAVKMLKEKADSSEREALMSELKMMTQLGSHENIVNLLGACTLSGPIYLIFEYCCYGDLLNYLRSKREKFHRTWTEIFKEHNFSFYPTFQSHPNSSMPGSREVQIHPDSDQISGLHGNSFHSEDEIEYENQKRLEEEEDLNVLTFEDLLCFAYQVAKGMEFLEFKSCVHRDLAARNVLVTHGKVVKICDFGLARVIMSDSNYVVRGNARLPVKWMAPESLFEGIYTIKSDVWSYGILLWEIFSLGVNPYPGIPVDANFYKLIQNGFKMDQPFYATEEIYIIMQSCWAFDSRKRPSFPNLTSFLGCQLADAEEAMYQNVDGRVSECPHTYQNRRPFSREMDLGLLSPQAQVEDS
# Sequence of Glycogen synthase kinase-3 alpha (P49840 whole entry, the tested form may be a part): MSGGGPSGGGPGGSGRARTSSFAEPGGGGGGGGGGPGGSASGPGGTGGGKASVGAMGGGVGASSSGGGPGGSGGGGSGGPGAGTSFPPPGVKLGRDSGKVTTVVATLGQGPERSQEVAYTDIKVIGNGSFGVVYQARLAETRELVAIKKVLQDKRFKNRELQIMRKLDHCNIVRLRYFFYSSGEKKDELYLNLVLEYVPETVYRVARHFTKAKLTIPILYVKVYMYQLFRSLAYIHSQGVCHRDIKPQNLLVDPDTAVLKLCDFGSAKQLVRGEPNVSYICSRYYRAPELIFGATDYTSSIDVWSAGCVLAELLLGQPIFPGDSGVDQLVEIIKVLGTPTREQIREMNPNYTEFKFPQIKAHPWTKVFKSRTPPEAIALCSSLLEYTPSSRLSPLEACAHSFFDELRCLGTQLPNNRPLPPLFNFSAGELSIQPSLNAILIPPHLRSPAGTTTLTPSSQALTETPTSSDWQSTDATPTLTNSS
# Sequence of Serine/threonine-protein kinase 24 (Homo sapiens) (Q9Y6E0 whole entry, looked up): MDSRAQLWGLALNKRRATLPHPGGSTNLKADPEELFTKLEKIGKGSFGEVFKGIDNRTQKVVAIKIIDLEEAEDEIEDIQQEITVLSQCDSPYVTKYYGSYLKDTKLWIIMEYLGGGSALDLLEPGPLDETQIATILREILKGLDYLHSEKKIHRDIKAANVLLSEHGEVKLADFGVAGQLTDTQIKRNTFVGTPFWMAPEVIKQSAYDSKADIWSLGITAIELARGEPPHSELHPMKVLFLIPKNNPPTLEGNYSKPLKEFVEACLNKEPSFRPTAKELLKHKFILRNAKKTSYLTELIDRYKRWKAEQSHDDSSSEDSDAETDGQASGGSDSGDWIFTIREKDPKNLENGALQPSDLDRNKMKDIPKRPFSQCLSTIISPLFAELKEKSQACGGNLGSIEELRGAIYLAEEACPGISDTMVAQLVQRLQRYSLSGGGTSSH
# Sequence of Glycogen synthase kinase-3 beta (P49841 whole entry, the tested form may be a part): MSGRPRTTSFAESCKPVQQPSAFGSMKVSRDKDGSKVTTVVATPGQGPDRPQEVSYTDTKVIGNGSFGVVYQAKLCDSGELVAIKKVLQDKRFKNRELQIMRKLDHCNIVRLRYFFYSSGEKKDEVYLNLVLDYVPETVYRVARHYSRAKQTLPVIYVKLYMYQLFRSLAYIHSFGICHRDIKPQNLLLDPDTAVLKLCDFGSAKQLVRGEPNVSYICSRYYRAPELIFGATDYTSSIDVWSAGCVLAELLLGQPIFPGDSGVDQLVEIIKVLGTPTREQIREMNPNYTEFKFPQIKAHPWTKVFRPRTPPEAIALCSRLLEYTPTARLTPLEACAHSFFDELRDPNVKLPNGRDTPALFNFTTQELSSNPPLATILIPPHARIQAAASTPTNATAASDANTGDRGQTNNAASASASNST
structure (smiles),measurement,setting,value
O=C1NCCc2ccc(cc2)Nc2nccc(n2)Nc2cc1[nH]n2,IC50,[1],34 µM
same,deltaS,[2],3.7 cal/mol.K
same,ΔTm,[3],3.2 °C
same,IC50,[4],11 µM
same,inhibition,[5],4.5%
